Published values from different studies.
Compare with care: the assays were run in different laboratories.
Observed: cell growth or viability

SMILES	cell line	method	time	endpoint	result
O=C(Cn1cnc2ccccc21)NN=Cc1ccc(O)cc1O	SH-SY5Y	MTT	24 h	IC50	89.2 µM
CN1CCN(CC2CCN(c3nccc4[nH]c(-c5cc(F)cc(F)c5)nc34)CC2)CC1	CHO	–	–	CC50	24 µM
CC(Oc1ccc(Cl)cc1Cl)C(=O)NC(c1ccc(F)cc1)C1CCC1 (centres unmarked)	CHO	LDH	–	CC50	> 100 µM
COc1ccc(S(=O)(=O)ON=C2C=C(C)C(=O)C(C)=C2)cc1	SH-SY5Y	–	–	CC50	0.19 µM
CC(Oc1ccc(F)cc1Cl)C(=O)NCc1ccc2c(c1)OCO2 (centres unmarked)	CHO	LDH	–	CC50	> 100 µM
CN1CCN(c2nccc3nc(-c4ccc(F)c(F)c4)[nH]c23)CC1	CHO	–	–	CC50	> 50 µM
C#CCN[C@@H]1CCc2ccccc21	SH-SY5Y	MTT	24 h	IC50	> 500 µM
O=[N+]([O-])c1ccc(-c2nc3cccc(O)c3[nH]2)o1	CHO	resazurin	72 h	CC50	97 µM
